The source of these data is ChEMBL document CHEMBL4346709, “Design and Optimization Leading to an Orally Active TTK Protein Kinase Inhibitor with Robust Single Agent Efficacy” (J Med Chem, 2019).

Data set [1] concerns the target T1, Testis-specific serine/threonine-protein kinase 1 (Homo sapiens, UniProt Q9BXA7).
T1 sequence (Q9BXA7 whole entry): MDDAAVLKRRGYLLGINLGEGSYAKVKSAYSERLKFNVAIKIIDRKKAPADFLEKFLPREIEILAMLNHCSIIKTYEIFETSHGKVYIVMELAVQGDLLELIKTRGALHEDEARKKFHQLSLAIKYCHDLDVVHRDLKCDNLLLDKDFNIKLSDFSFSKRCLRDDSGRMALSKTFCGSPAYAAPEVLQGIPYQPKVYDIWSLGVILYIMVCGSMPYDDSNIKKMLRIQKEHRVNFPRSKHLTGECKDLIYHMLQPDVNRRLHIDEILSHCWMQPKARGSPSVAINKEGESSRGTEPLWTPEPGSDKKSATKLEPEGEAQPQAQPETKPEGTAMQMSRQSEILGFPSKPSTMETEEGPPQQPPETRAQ
In words: Inhibition of recombinant human full length His-tagged TSSK1 expressed in baculovirus expression system by Z'-LYTE assay.

Data set [2] has as its target T2, Dual specificity protein kinase CLK2 (Homo sapiens, UniProt P49760). Kind of data set: Inhibition of recombinant human GST-tagged CLK2 catalytic domain (137 to 498 residues) expressed in baculovirus expression system by Z'-LYTE assay.
Target sequence in this assay (P49760 whole entry, the tested form may be a part): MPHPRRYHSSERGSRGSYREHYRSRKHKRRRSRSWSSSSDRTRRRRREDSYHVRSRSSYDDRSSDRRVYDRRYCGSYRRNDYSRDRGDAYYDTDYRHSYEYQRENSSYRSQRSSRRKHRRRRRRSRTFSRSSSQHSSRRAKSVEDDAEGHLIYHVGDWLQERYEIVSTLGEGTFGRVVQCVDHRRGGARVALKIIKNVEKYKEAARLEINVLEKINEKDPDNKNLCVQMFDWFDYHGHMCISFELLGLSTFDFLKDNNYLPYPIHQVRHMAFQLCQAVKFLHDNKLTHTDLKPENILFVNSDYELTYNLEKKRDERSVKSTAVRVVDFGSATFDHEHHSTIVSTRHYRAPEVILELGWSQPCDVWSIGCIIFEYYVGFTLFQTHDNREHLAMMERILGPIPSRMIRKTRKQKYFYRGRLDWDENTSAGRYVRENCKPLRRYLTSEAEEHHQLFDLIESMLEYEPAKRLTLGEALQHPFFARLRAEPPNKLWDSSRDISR
The target in data set [3] is T3, Dual specificity protein kinase TTK (Homo sapiens, UniProt P33981).
T3 sequence (P33981 whole entry): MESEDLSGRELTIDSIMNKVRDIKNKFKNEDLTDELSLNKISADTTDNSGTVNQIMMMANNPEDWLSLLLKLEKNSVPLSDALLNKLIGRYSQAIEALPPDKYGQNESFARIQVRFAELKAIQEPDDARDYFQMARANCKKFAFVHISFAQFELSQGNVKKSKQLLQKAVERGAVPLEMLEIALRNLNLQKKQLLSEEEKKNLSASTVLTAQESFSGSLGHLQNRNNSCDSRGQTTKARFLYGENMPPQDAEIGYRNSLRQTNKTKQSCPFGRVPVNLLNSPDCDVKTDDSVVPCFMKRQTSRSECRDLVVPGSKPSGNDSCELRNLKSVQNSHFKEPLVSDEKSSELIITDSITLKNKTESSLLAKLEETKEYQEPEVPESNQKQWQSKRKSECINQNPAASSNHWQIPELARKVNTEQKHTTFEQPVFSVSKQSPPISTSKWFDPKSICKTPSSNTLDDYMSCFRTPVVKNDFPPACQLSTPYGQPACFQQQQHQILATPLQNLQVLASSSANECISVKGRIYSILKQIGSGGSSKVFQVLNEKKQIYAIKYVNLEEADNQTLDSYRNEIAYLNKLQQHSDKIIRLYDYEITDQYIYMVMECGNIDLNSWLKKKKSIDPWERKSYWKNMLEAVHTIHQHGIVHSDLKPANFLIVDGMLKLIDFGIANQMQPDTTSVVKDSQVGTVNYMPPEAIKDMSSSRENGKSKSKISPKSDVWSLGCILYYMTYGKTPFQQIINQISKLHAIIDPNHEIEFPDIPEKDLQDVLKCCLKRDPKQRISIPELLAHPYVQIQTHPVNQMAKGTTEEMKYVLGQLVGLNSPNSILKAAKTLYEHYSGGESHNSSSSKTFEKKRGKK
In words: Inhibition of Kinase Tracer 236 binding to recombinant human full-length GST-tagged TTk expressed in baculovirus expression system measured after 1 hr by LanthaScreen Eu--kinase binding assay. A general note: In TR-FRET formats the signal depends on donor and acceptor labels being close together.

A short description of data set [4]: Toxicity in CB17 SCID mouse xenografted with human CAL51 cells assessed as loss of body weight at 30 to 120 mg/kg, po administered every seven days for 16 days and measured up to 31 days. In kind it is organism-based. The note with it: in vivo. An outline of the steps:
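Female CB17 SCID mice bearing subcutaneous CAL-51 xenografts (2×10^6 cells). Oral dosing once weekly at 30-120 mg/kg, or 30 mg/kg BID once weekly, for 16 days. Body weight loss tracked alongside tumour measurements, against vehicle.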

Data set [5] has as its target Leucine-rich repeat serine/threonine-protein kinase 2 (Homo sapiens, UniProt Q5S007, G2019S). In words: Inhibition of recombinant human GST-tagged LRRK2 G2019S mutant catalytic domain (970 to 2527 residues) expressed in baculovirus expression system using LRRKtide as substrate measured after 1 hr by Alexa-fluor-647 ADP tracer-based ADAPTA assay.
In data set [6] the target is T3, Dual specificity protein kinase TTK. Kind of data set: Inhibition of TTK in human CAL51 cells assessed as decrease in phosphorylated TTK T686 levels after 1 hr by Western blot analysis. In kind it is cell-based. On the technique in general: Immunoblotting shows a protein as a band on a membrane.
Data set [7] can be described thus: Cmax in rat at 10 mg/kg, po. The format is ADME, organism-based. Set-up: dose 10 mg/kg, route oral. The conditions noted are these: in vivo. An outline of the steps:
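Rat oral PK at 10 mg/kg. Compound is given as a solution in CMCT (0.5% CMC/0.25% tween-80) or formulated in 5% TPGS, 10% captisol, 50 mM citrate buffer. Cmax and AUC are recorded.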

In data set [8] the target is T2, Dual specificity protein kinase CLK2. Kind of data set: Inhibition of recombinant human GST-tagged CLK2 catalytic domain (137 to 498 residues) expressed in baculovirus expression system at 3 uM by Z'-LYTE assay relative to control. The method in brief:
(§1)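 Kinase selectivity panel: single-point assessment at 3 µM, n=1.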
Target sequence in this assay (P49760 whole entry, looked up, the tested form may be a part): as the sequence (P49760 whole entry, the tested form may be a part) above

For data set [9], the target named is Mitogen-activated protein kinase 8 (Homo sapiens, UniProt P45983). Kind of data set: Inhibition of recombinant human full length His-tagged JNK1 expressed in baculovirus expression system by Z'-LYTE assay.
Chain of Mitogen-activated protein kinase 8 (P45983 whole entry): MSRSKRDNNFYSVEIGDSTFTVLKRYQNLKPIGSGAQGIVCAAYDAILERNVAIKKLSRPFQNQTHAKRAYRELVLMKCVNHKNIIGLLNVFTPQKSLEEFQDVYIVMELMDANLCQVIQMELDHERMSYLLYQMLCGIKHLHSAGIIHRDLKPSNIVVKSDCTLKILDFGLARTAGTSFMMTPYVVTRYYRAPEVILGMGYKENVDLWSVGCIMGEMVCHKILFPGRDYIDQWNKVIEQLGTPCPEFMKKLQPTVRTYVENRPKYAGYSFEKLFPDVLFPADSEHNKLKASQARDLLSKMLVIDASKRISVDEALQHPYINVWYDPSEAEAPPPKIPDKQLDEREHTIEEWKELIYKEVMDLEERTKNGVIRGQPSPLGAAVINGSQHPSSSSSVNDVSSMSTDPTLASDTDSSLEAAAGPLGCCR
In data set [10] the target is Mitogen-activated protein kinase 9 (Homo sapiens, UniProt P45984). Kind of data set: Inhibition of recombinant human full length His-tagged JNK2 expressed in baculovirus expression system by Z'-LYTE assay.
Chain of Mitogen-activated protein kinase 9 (P45984 whole entry, the tested form may be a part): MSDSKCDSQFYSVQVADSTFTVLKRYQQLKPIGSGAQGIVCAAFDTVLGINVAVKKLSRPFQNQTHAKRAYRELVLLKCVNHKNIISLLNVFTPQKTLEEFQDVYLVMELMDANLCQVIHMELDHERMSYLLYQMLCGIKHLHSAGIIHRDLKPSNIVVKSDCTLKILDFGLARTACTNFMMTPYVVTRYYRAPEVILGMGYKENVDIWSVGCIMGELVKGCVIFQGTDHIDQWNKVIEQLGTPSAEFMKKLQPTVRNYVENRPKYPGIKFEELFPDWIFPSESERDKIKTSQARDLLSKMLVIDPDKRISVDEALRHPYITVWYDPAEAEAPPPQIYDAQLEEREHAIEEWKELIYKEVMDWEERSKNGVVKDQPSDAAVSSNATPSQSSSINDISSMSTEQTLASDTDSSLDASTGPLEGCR
The species named for data set [11] is Homo sapiens. In words: Selectivity ratio of IC50 for recombinant human GST-tagged LRRK2 catalytic domain (970 to 2527 residues) expressed in baculovirus expression system to IC50 for inhibition of Kinase Tracer 236 binding to recombinant human full-length GST-tagged TTk expressed in baculovirus expression system.
Data set [12] has as its system CAL-51. Kind of data set: Antitumor activity against human CAL51 cells xenografted in CB17 SCID mouse assessed as tumor growth inhibition at 30 mg/kg, po […] for 16 days and measured twice per week up to 31 days by caliper method relative to control. The format is functional. The note with it: CAL-51, po, read-out: TGI. An outline of the steps:
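Female CB17 SCID mice, 6-8 weeks old, inoculated subcutaneously with 2×10^6 CAL-51 cells. Oral dosing once weekly (QW) at 30-120 mg/kg, or 30 mg/kg BID QW, for 16 days, against vehicle control. Tumour long and short axes measured twice weekly by digital caliper; volume = width² × length/2. Values are TGI; data are mean ± SEM.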
(In general: A xenograft is tissue or cells of one species grown in another, often human tumour cells in immunodeficient mice.)

Data set [13] concerns the target Leukocyte tyrosine kinase receptor (Homo sapiens, UniProt P29376). In words: Inhibition of recombinant human GST-tagged LTK cytoplasmic domain (450 to 864 residues) expressed in baculovirus expression system at 3 uM by Z'-LYTE assay relative to control. An outline of the steps: as §1
The subject of data set [14] is Mus musculus. Kind of data set: Inhibition of mitosis in human CAL51 cells xenografted in CB17 SCID mouse assessed reduction in pHH3 ser10 level at 30 mg/kg, po administered as single dose measured up to 48 hrs by MSD electrochemiluminescent immunoassay. In kind it is functional, organism-based. The method in brief: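 CB17 SCID mice bearing CAL-51 tumours of 300-500 mm3 given compound orally. At preset time points the mice were euthanised and the tumours dissected and snap-frozen in liquid nitrogen. pHH3 Ser10 or cleaved caspase measured by MSD electrochemiluminescent immunoassay kit. Data are mean ± SEM.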

Calls of active or inactive are those of the source. No cut-off for these calls is given here.

Chain of Leucine-rich repeat serine/threonine-protein kinase 2 (Q5S007 whole entry G2019S, the tested form may be a part): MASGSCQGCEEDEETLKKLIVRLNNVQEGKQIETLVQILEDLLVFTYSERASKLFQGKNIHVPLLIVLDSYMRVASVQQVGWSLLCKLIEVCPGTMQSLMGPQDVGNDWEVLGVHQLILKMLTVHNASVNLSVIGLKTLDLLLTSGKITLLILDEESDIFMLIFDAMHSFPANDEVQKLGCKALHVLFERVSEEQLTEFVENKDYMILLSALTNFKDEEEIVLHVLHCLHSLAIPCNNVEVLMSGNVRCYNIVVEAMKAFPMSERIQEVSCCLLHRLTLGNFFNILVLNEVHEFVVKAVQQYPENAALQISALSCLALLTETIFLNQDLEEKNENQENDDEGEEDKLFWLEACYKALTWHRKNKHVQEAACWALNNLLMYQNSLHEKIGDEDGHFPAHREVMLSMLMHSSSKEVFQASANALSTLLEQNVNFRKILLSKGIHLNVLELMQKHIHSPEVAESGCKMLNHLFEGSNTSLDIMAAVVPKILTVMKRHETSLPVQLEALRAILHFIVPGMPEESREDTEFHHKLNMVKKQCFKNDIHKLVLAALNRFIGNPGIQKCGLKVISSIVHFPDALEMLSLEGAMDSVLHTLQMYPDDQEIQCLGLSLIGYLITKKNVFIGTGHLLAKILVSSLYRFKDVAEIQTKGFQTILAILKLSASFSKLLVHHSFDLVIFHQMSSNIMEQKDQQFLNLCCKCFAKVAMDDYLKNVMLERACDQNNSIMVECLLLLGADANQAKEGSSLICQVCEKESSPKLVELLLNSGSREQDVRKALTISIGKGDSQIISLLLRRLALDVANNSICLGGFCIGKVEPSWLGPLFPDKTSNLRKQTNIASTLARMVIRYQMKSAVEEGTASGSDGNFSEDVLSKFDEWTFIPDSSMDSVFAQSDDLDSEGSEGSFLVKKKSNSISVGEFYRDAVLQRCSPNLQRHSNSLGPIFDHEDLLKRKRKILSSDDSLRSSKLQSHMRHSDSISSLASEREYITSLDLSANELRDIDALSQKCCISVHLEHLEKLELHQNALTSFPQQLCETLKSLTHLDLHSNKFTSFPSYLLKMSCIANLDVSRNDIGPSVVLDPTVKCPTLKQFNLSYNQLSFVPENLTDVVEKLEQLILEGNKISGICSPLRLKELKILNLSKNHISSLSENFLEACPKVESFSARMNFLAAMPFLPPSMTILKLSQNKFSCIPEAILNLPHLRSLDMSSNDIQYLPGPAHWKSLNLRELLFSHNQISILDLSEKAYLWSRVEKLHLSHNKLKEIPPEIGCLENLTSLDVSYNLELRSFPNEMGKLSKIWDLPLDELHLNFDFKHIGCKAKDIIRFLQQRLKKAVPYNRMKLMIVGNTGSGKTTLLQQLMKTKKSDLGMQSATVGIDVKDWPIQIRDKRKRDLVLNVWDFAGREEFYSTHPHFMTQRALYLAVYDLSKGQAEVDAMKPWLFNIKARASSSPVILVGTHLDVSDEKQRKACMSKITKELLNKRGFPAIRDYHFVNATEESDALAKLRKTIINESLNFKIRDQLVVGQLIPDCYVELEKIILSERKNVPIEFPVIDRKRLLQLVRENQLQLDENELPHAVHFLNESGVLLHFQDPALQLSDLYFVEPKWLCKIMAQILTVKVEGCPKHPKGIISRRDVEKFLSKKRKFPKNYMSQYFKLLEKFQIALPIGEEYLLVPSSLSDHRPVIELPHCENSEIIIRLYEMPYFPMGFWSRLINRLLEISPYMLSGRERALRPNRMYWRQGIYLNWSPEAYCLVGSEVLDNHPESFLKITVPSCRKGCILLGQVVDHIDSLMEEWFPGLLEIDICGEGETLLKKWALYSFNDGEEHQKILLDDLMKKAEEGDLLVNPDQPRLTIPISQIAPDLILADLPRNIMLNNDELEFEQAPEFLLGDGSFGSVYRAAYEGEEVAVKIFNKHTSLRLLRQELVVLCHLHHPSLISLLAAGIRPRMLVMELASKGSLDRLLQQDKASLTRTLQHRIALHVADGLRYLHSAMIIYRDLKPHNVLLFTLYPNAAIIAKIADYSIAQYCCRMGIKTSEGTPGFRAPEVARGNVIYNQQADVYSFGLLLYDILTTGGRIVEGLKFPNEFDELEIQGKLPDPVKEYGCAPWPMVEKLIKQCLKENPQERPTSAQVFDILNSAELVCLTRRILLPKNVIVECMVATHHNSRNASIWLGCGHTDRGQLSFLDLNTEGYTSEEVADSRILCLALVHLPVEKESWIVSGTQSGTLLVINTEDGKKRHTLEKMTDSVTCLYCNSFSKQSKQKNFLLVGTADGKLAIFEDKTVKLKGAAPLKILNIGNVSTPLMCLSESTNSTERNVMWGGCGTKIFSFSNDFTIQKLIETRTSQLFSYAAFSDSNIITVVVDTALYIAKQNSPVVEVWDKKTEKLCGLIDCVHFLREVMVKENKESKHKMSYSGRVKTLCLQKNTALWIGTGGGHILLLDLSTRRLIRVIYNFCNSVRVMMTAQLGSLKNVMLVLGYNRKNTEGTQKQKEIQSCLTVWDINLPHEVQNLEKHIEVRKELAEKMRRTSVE
Chain of Leukocyte tyrosine kinase receptor (P29376 whole entry, the tested form may be a part): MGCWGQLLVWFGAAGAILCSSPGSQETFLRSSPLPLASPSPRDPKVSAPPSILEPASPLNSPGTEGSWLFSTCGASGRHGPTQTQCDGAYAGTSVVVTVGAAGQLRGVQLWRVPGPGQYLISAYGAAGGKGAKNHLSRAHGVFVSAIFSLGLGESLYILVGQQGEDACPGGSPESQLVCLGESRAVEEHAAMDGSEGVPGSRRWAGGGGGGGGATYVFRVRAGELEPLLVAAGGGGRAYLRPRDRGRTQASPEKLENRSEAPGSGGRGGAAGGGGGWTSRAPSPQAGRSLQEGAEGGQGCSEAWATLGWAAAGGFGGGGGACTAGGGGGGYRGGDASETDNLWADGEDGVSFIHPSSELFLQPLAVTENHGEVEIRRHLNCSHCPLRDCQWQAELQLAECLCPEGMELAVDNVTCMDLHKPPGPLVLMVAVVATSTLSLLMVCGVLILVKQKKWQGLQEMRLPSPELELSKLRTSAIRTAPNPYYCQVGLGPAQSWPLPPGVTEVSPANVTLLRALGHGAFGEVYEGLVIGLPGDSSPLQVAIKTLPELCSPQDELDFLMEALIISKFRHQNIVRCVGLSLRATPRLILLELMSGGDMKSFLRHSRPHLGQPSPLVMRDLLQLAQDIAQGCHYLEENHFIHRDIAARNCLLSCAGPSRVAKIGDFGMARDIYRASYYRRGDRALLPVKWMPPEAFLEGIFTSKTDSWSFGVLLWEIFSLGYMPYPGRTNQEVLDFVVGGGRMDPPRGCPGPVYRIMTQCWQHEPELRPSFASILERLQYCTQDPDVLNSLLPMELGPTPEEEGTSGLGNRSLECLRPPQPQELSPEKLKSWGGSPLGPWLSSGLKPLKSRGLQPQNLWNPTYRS

In the case of `C[C@@H](Oc1cc(C(=O)N(C)C)ccc1Nc1nc(O[C@H]2CC[C@@](C)(O)CC2)c2c(Cl)c[nH]c2n1)C(F)(F)F`, the IC50 in [1] stood at 0.217 nM; in data set [2] it was 0.261 nM; in [3] it was 0.7 nM; in data set [5], 0.001 nM; in [6] it was 11 nM; in [9], 0.032 nM. Moreover, in data set [10], the IC50 turned out to be 0.059 nM. For the same compound, the Activity result in [4] is “Non-Toxic”. In data set [7], this compound gave a Cmax of 4.35 µM. Moreover, the inhibition in [8] and in data set [13] was greater than 80% each time. The Ratio IC50 in data set [11] is less than 100. In addition, the inhibition in vivo at 30 mg/kg in data set [12] was found to be 84%. Also, the inhibition result in data set [14] is “Active”.

The term IC50 denotes the concentration that gives 50% inhibition. One may read the Cmax as the peak of the concentration-time curve. What is called inhibition is the percentage by which the read-out fell short of the control.
